# Test results from publication PMC4844355 (Cellular and Molecular Gastroenterology and Hepatology, 2016).
# “Also recorded” adds a separate entry of the source.
# Key:
# [1] = 7-day oral toxicity study in mice; assay type: in vivo, mouse
# How it was run: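 Mice received 10 mg/kg test compound or vehicle orally once daily for 7 days. One hour after the last dose, loperamide 0.3 mg/kg IP was given and stool was collected for 3 h. At 4 h after the last dose: complete blood count, serum chemistry, body weight and lung wet/dry weight ratio. Mean ± SEM, 5 mice per group.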
# [2] = In vitro metabolic stability in mouse liver microsomes; assay type: in vitro ADME
# How it was run: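 Test compound (5 μmol/L) incubated at 37°C for set times with mouse liver microsomes (1 mg protein/mL) in 100 mmol/L potassium phosphate with 1 mmol/L NADPH. Reaction chilled on ice and extracted with ice-cold ethyl acetate, then centrifuged. Supernatant dried, residue taken up in acetonitrile:water 3:1, and parent measured by LC-MS.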
# [3] = system: loperamide-induced mouse model of constipation; test: Loperamide-induced constipation model in wild-type mice; assay type: in vivo; details: for Stool weight, pellet number and water content (3 hours): 10 mg/kg intraperitoneal, loperamide-treated wild-type mice; for Normalization of stool output as percent of the maximal CFTRact-J027 response: 0.5 mg/kg oral
# How it was run: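 Female CD1 mice (8–10 wk) given loperamide 0.3 mg/kg IP. Test compound (0.1–10 mg/kg) or vehicle given IP at the same time, or orally 1 h before. Mice then housed singly in metabolic cages and stool collected for 3 h: total weight, pellet number, and water content after drying at 80°C for 24 h. Mean ± SEM; 6 mice per group, dose-response 4–6 per group.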
# cystic fibrosis mice = test: Whole-gut transit time in cystic fibrosis mice; assay type: in vivo, mouse; details: 10 mg/kg IP
# How it was run: (§1)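 Marker (200 μL; 5% Evans Blue, 5% gum Arabic) given by oral gavage at zero time. At the same time, loperamide (0.3 mg/kg) and test compound (10 mg/kg) or vehicle given IP, to wild-type or cystic fibrosis mice. Whole-gut transit time taken as the time the marker appears in stool.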
# [4] = system: isolated mouse ileum and colon strips; test: Ex vivo contractility of isolated intestinal strips; details: added alone or in the presence of 10 μmol/L loperamide
# [5] = system: closed midjejunal loops in cystic fibrosis mice; test: Intestinal fluid secretion in closed midjejunal loops, cystic fibrosis mice; assay type: in vivo, mouse; details: 100 μg per loop, 90 minutes
# How it was run: (§2)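 Mice fasted 24 h with 5% dextrose water only, then anaesthetised with isoflurane and kept at 36–38°C. Closed midjejunal loops (2–3 cm) tied off by sutures and injected with 100 μL vehicle or 100 μg test compound in vehicle. Incision closed and mice recovered. Loops removed at 90 min; loop weight/length taken as fluid secretion. 4 loops per group.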
# FRT cells = test: In vitro cytotoxicity by Alamar Blue assay; assay type: cell-based, rat
# How it was run: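 FRT cells exposed to 25 μmol/L test compound for 8 and 24 h, with viability read by Alamar Blue. Mean ± SEM, n = 3 cultures.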
# [6] = system: cystic fibrosis mice (ΔF508 homozygous); assay type: in vivo, mouse; details: loperamide model; cystic fibrosis mice lacking functional CFTR
# How it was run: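 ΔF508-homozygous cystic fibrosis mice run in the same loperamide protocol as wild-type mice (0.3 mg/kg IP, test compound or vehicle). Stool collected for 3 h in metabolic cages; weight, pellet number, and water content measured after drying at 80°C for 24 h. 3–6 mice per group.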
# [7] = Pharmacokinetics in mice after bolus IP or oral administration; assay type: in vivo, mouse
# How it was run: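 Female CD1 mice dosed once with 10 mg/kg test compound in saline containing 5% DMSO and 10% Kolliphor HS 15, IP or orally. Blood taken by orbital puncture at 15, 30, 60, 150, 240 and 360 min, and plasma separated by centrifugation. Levels measured by LC-MS against calibration standards spiked into untreated mouse plasma. Mean ± SEM, 3 mice per group.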
# human wild-type CFTR = human wild-type CFTR (Homo sapiens, UniProt P13569); test: Short-circuit current in FRT cells expressing wild-type human CFTR; assay type: cell-based
# How it was run: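 FRT cells stably expressing wild-type human CFTR grown on porous filters. Basolateral membrane permeabilized with 250 μg/mL amphotericin B. Apical side given a Cl⁻ gradient (65 mmol/L NaCl replaced by Na gluconate, 2 mmol/L CaCl2) against HEPES-buffered basolateral saline, pH 7.3, 37°C. Forskolin, test compound, then CFTRinh-172 (10 μmol/L) added. Concentration dependence: mean ± SEM, n = 3 cultures.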
# ΔF508-CFTR = ΔF508-CFTR (Homo sapiens, UniProt P13569, DEL508-508); test: Short-circuit current in FRT cells expressing ΔF508-CFTR; assay type: cell-based; details: FRT cells expressing ΔF508-CFTR after overnight incubation with corrector VX-809
# How it was run: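 Short-circuit current in FRT cells expressing ΔF508-CFTR, pre-corrected with 3 μmol/L VX-809 at 37°C for 24 h. Responses recorded to added forskolin, test compound and VX-770, with CFTRinh-172 (10 μmol/L) where indicated. Traces representative of 3 experiments.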
# [8] = system: closed midjejunal loops of cystic fibrosis mice; test: Intestinal fluid absorption in closed midjejunal loops, cystic fibrosis mice; assay type: in vivo, mouse; details: 100 μg per loop, 30 minutes
# [9] = system: loperamide-treated wild-type mice; test: Whole-gut transit time in loperamide-treated wild-type mice; assay type: in vivo, mouse; details: 10 mg/kg IP with loperamide at zero time
# How it was run: as §1
# cAMP = test: GloSensor luminescence cAMP assay in FRT null cells; assay type: cell-based, rat; details: 5 μmol/L, 10 minutes
# How it was run: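 FRT null cells stably transfected with a GloSensor cAMP plasmid, grown to confluence and washed 3× in PBS. Incubated 10 min with 5 μmol/L test compound, without or with forskolin (100 nmol/L). cAMP read by luminescence. Positive controls: forskolin 100 nmol/L and 20 μmol/L, forskolin plus IBMX 100 μmol/L. Mean ± SEM, n = 4–8.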
# loperamide-treated mice = test: Efficacy in loperamide model after 7-day chronic oral administration; assay type: in vivo, mouse; details: 10 mg/kg orally for 7 days, loperamide 1 hour after final dose
# Solubility limit = assay type: physicochemical
# [10] = system: closed midjejunal loops in wild-type mice; test: Intestinal fluid secretion in closed midjejunal loops, wild-type mice; assay type: in vivo, mouse; details: 100 μg per loop, 90 minutes
# How it was run: as §2
# [11] = system: constipation-predominant irritable bowel syndrome patients; details: cited from earlier work
# [12] = system: chronic constipation patients; details: placebo 0.9; cited from earlier work
# [13] = 10 mg/kg orally once a day for 7 days
# [14] = 10 mg/kg orally once per day for 7 days, mean ± SEM, 5 mice
molecule,measurement,setting,value
"Nc1ccc([N+](=O)[O-])cc1-c1nc2ccccc2n(Cc2ccccc2)c1=O [CFTRact-J027, 3-(2-amino-5-nitrophenyl)-1-benzylquinoxalin-2(1H)-one]",Body weight,[1]; [13],did not change body weight
same,Lung water content (lung wet/dry weight ratio),[1]; [13],normal lung water content
same,Major serum chemistry and blood parameters,[1]; [13],did not affect the major serum chemistry and blood parameters
same,ALP level,[1]; [14],53 ± 2.5 U/L
same,ALT level,[1]; [14],44 ± 6 U/L
same,AST level,[1]; [14],105 ± 11 U/L
same,Albumin level,[1]; [14],2.9 ± 0.03 g/dL
same,BUN level,[1]; [14],18.4 ± 1.2 mg/dL
same,Bicarbonate level,[1]; [14],16 ± 1.7 mmol/L
same,CK level,[1]; [14],312 ± 62 U/L
same,Calcium level,[1]; [14],8.5 ± 0.04 mg/dL
same,Chloride level,[1]; [14],115 ± 1 mmol/L
same,Cholesterol level,[1]; [14],121 ± 6 mg/dL
same,Creatinine level,[1]; [14],0.2 ± 0 mg/dL
same,Globulin level,[1]; [14],2.2 ± 0.1 g/dL
same,Glucose level,[1]; [14],164 ± 6 mg/dL
same,Hemoglobin level,[1]; [14],12.8 ± 0.3 g/dL
same,Leukocyte level,[1]; [14],1.9 ± 0.5 10^3/μL
same,Phosphorus level,[1]; [14],6.8 ± 0.3 mg/dL
same,Potassium level,[1]; [14],4.4 ± 0.1 mmol/L
same,Sodium level,[1]; [14],151 ± 0.7 mmol/L
same,Thrombocyte level,[1]; [14],900 ± 48 10^3/μL
same,Total bilirubin level,[1]; [14],0.1 ± 0 mg/dL
same,Total protein level,[1]; [14],5.2 ± 0.1 g/dL
same,Original compound remaining at 60 minutes,"[2]; mouse liver microsomes, 60 minutes",7%
same,half-life at 5 μmol/L,"[2]; mouse, liver microsomes",~21 min
same,"Stool weight, pellet number and water content (3 hours)",[3],normalized each of the stool parameters
same,"Stool output and water content, oral administration","[3]; 10 mg/kg oral 1 hour before loperamide, loperamide-treated mice",effective in normalizing stool output and water content
same,"Stool output and water content in control mice, oral administration","[3]; 10 mg/kg oral, control mice",no effect
same,Stool output or water content in control mice,"[3]; intraperitoneal, control (non-loperamide-treated) mice",did not affect stool output or water content
same,"50% effective dose, IP administration","[3]; loperamide model, intraperitoneal",2 mg/kg
same,Whole-gut transit time in cystic fibrosis mice,cystic fibrosis mice,no effect
same,Intestinal contraction,[4],no effect
same,Loop fluid secretion in cystic fibrosis mice,[5],without effect
same,Non-cytotoxic concentration relative to EC50 for CFTR activation,FRT cells; 25 μmol/L versus EC50,more than 100 fold
same,Cytotoxicity (Alamar Blue),"FRT cells; 25 μmol/L, FRT cells, 8 and 24 hours",did not show cytotoxicity
same,Stool output and water content in cystic fibrosis mice,[6],without effect
same,half-life,"[7]; female, CD1, mouse, serum, ip, 10 mg/kg",~16 min
same,concentration at 30 minutes,"[7]; female, CD1, mouse, serum, po, 10 mg/kg",180 nM
same,Serum concentration at 150 minutes after IP administration,"[7]; mice, 10 mg/kg IP, 150 minutes",undetectable
same,Blood levels after oral administration,"[7]; mice, 10 mg/kg oral",less than 200 nmol/L
same,Serum concentration at other time points after oral administration,"[7]; mice, 10 mg/kg oral, time points other than 30 minutes",undetectable
same,Oral bioavailability,"[7]; mice, 10 mg/kg oral, 10 mg/kg",minimal bioavailability; also recorded: very low bioavailability
same,CFTR activation at 3 μmol/L,"human wild-type CFTR; FRT cells expressing wild-type CFTR, 3 μmol/L",nearly full activation
same,CFTR activation (short-circuit current),"human wild-type CFTR; FRT cells, wild-type CFTR, forskolin produced minimal further increase",fully activated CFTR
same,CFTR activation in the absence of forskolin,"human wild-type CFTR; FRT cells, wild-type CFTR, no forskolin, data not shown",Little CFTR activation
same,Potentiation of ΔF508-CFTR,ΔF508-CFTR,only a weak potentiator; also recorded: substantially less potent than ivacaftor
same,Intestinal fluid absorption,[8],did not affect intestinal fluid absorption
same,Whole-gut transit time,[9],normalized
same,"Cellular cAMP, compound added alone",cAMP,does not increase cellular cAMP
same,"Cellular cAMP, compound added together with forskolin",cAMP; with forskolin,does not increase cAMP further
same,Stool output and water content after chronic administration,loperamide-treated mice,remained effective in normalizing stool output and water content
same,solubility,Solubility limit,~25 µM
same,Increase in loop weight/length ratio (fluid secretion),[10],140%
"Cn1c(=O)c(-c2cc([N+](=O)[O-])ccc2N)nc2ccccc21 [inactive chemical analog of CFTRact-J027, 3-(2-amino-5-nitrophenyl)-1-(methyl)-2(1H)-quinoxalinone]","Stool weight, pellet number and water content (3 hours)",[3],not effective
"CCCCC(F)(F)[C@@]1(O)CC[C@H]2[C@@H](CC(=O)[C@@H]2CCCCCCC(=O)O)O1 [lubiprostone, reference compound]",Normalization of stool output as percent of the maximal CFTRact-J027 response,[3]; loperamide-treated mice,50%
same,Overall response rate,[11],approximately 13%
linaclotide [reference compound],Normalization of stool output as percent of the maximal CFTRact-J027 response,[3]; loperamide-treated mice,35%
same,CSBM per week,[12],~2.5
